Measured values reported in ChEMBL document CHEMBL1127471, “Tricyclic analogues of acyclovir and ganciclovir. Influence of substituents in the heterocyclic moiety on the antiviral activity” (1994).
Converted amounts (≈) assume the structure as drawn.

Columns and labels:
Format in all cases: functional
[1] = The minimum inhibitory concentration was measured against Herpes simplex virus type 1 (KOS strain) on E6SM cells; conditions: Human alphaherpesvirus 1
Summary of the method: (§1)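 Antiviral endpoint was the concentration reducing virus-induced cytopathicity by 50% in […] cell cultures. Values are means of two to six independent determinations.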

Human alphaherpesvirus 1 [2] = test: The minimum inhibitory concentration was measured on E6SM cells against Herpes simplex virus type 1 (F strain); summary of the method: as §1
[3] = The minimum inhibitory concentration was measured on E6SM cells against Herpes simplex virus type 1 (McIntyre strain); conditions: Human alphaherpesvirus 1; summary of the method: as §1
Human alphaherpesvirus 1 [4] = test: The minimum inhibitory concentration was measured on E6SM cells against TK+/TK-Herpes simplex virus type 1 (VMW1837 strain); summary of the method: as §1
Human alphaherpesvirus 1 [5] = test: The minimum inhibitory concentration was measured on E6SM cells against TK-Herpes simplex virus type 1 (B2006 strain); summary of the method: as §1
Vaccinia virus = test: The minimum inhibitory concentration was measured on E6SM cells against Vaccinia virus; conditions: Orthopoxvirus vaccinia; summary of the method: as §1
E6SM = test: The minimum inhibitory concentration was measured on E6SM cells for morphological alteration; conditions: Homo sapiens
Summary of the method: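 In uninfected E6SM cells, the value is the concentration giving a microscopically detectable change in normal cell morphology. Values are means of two to six independent determinations.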

Human alphaherpesvirus 3 [6] = test: The minimum inhibitory concentration was measured on HEL cells against TK-Varicella zoster virus (07/1 strain)
Summary of the method: (§2)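 Antiviral endpoint was the concentration reducing virus plaque formation by 50% in HEL cell cultures. Values are means of two to six independent determinations.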

Human alphaherpesvirus 3 [7] = test: The minimum inhibitory concentration was measured on HEL cells against TK-Varicella zoster virus (YS-R strain); conditions: Human alphaherpesvirus 3, ys-r; summary of the method: as §2
Human alphaherpesvirus 3 [8] = test: The minimum inhibitory concentration was measured on HEL cells against Varicella zoster virus (OKA strain); conditions: Human alphaherpesvirus 3, oka; summary of the method: as §2
Human alphaherpesvirus 3 [9] = test: The minimum inhibitory concentration was measured on HEL cells against Varicella zoster virus (YS strain); summary of the method: as §2
HEL [10] = test: The […] was measured on HEL cells in cell growth; conditions: Homo sapiens
Human betaherpesvirus 5 = test: The minimum inhibitory concentration was measured on HEL cells against Cytomegalovirus virus (AD-169 strain); summary of the method: as §2
Cytomegalovirus = test: The minimum inhibitory concentration was measured on HEL cells against Cytomegalovirus virus (Davis strain); conditions: Human betaherpesvirus 5; summary of the method: as §2
HEL [11] = test: The minimum inhibitory concentration was measured on HEL cells against Cytomegalovirus virus (Davis strain); (<100>40); conditions: Homo sapiens; summary of the method: as §2
HEL [12] = test: The minimum inhibitory concentration was measured on HEL cells against Cytomegalovirus virus (AD-169 strain); (<100>40); conditions: Homo sapiens; summary of the method: as §2
HEL [13] = test: The minimum inhibitory concentration was measured on HEL cells against Cytomegalovirus virus (AD-169 strain); (<400>100); conditions: Homo sapiens; summary of the method: as §2
HEL [14] = test: The minimum inhibitory concentration was measured on E6SM cells against Vesicular stomatitis virus; conditions: Homo sapiens; summary of the method: as §1
HEL [15] = test: The minimum inhibitory concentration was measured on HEL cells against Cytomegalovirus virus (Davis strain); (<400>100); conditions: Homo sapiens; summary of the method: as §2
HEL [16] = test: The minimum inhibitory concentration was measured on HEL cells against TK-Varicella zoster virus (YS-R strain); (<400>100); conditions: Homo sapiens; summary of the method: as §2

| Compound | MIC [1] [mg/L] | MIC (Human alphaherpesvirus 1 [2]) [mg/L] | MIC [3] [mg/L] | MIC (Human alphaherpesvirus 1 [4]) [mg/L] | MIC (Human alphaherpesvirus 1 [5]) [mg/L] | MIC (Vaccinia virus) [mg/L] | MIC (E6SM) [mg/L] | MIC (Human alphaherpesvirus 3 [6]) [mg/L] | MIC (Human alphaherpesvirus 3 [7]) [mg/L] | MIC (Human alphaherpesvirus 3 [8]) [mg/L] | MIC (Human alphaherpesvirus 3 [9]) [mg/L] | MIC (HEL [10]) [mg/L] | MIC (Human betaherpesvirus 5) [mg/L] | MIC (Cytomegalovirus) [mg/L] | MIC (HEL [11]) [mg/L] | MIC (HEL [12]) [mg/L] | MIC (HEL [13]) [mg/L] | MIC (HEL [14]) [mg/L] | MIC (HEL [15]) [mg/L] | MIC (HEL [16]) [mg/L] |
| --- | --- | --- | --- | --- | --- | --- | --- | --- | --- | --- | --- | --- | --- | --- | --- | --- | --- | --- | --- | --- |
| Cc1cnc2nc3c(c(O)n12)NCN3COCCO | 2.1 (≈ 7.92 µM) | 0.1 (≈ 0.377 µM) | 0.5 (≈ 1.88 µM) | > 120 | > 50 | > 150 | > 100 | > 50 | > 50 | > 50 | > 50 | > 200 | > 50 | > 50 | – | – | – | – | – | – |
| OCCOCN1CNc2c1nc1nc(-c3ccc(Br)cc3)cn1c2O | 0.6 (≈ 1.48 µM) | 2 (≈ 4.92 µM) | 0.2 (≈ 0.492 µM) | > 70 | – | > 70 | ≥ 70 | 125 (≈ 308 µM) | 230 (≈ 566 µM) | 1 (≈ 2.46 µM) | 4 (≈ 9.85 µM) | > 200 | – | – | > 40 | > 40 | – | – | – | – |
| CC(C)(C)c1cn2c(O)c3c(nc2n1)N(COCCO)CN3 | 4.5 (≈ 14.6 µM) | 4 (≈ 13 µM) | 2 (≈ 6.51 µM) | > 125 | – | > 250 | > 250 | 40 (≈ 130 µM) | 127 (≈ 413 µM) | 1 (≈ 3.25 µM) | 2.2 (≈ 7.16 µM) | 167 (≈ 543 µM) | – | – | – | – | > 100 | > 125 | > 100 | – |
| Cc1cn2c(O)c3c(nc2n1)N(COC(CO)CO)CN3 | 0.015 (≈ 0.0508 µM) | 0.005 (≈ 0.0169 µM) | 0.02 (≈ 0.0677 µM) | 1.6 (≈ 5.42 µM) | 31 (≈ 105 µM) | > 175 | > 175 | 15 (≈ 50.8 µM) | 15 (≈ 50.8 µM) | 1 (≈ 3.39 µM) | 12 (≈ 40.6 µM) | > 200 | > 50 | > 50 | – | – | – | – | – | – |
| CC(C)(C)c1cn2c(O)c3c(nc2n1)N(COC(CO)CO)CN3 | 0.035 (≈ 0.104 µM) | 0.1 (≈ 0.296 µM) | 0.1 (≈ 0.296 µM) | 0.7 (≈ 2.07 µM) | > 70 | > 135 | > 175 | 50 (≈ 148 µM) | 50 (≈ 148 µM) | 5 (≈ 14.8 µM) | > 20 | > 200 | > 50 | > 50 | – | – | – | – | – | – |
| Cc1cn2c(O)c3c(nc2n1)N(COCCO)C(Br)N3 (centres undefined) | 95 (≈ 276 µM) | 150 (≈ 436 µM) | 150 (≈ 436 µM) | > 125 | – | > 250 | > 250 | 180 (≈ 523 µM) | 185 (≈ 538 µM) | 215 (≈ 625 µM) | 220 (≈ 639 µM) | > 200 | – | – | – | – | > 100 | – | > 100 | – |
| OCCOCN1CNc2c1nc1nc(-c3ccccc3)cn1c2O | 0.4 (≈ 1.22 µM) | 0.7 (≈ 2.14 µM) | 0.2 (≈ 0.611 µM) | > 70 | – | > 100 | > 100 | 67 (≈ 205 µM) | 67 (≈ 205 µM) | 1.3 (≈ 3.97 µM) | 1.4 (≈ 4.28 µM) | 45 (≈ 137 µM) | – | 166 (≈ 507 µM) | – | – | > 100 | – | – | – |
| OCC(CO)OCN1CNc2c1nc1nc(-c3ccccc3)cn1c2O | 0.02 (≈ 0.056 µM) | 0.005 (≈ 0.014 µM) | 0.005 (≈ 0.014 µM) | 0.5 (≈ 1.4 µM) | > 30 | > 90 | > 175 | 3 (≈ 8.39 µM) | 1 (≈ 2.8 µM) | 0.4 (≈ 1.12 µM) | 3 (≈ 8.39 µM) | > 200 | 20 (≈ 56 µM) | 7 (≈ 19.6 µM) | – | – | – | – | – | – |
| OCC(CO)OCN1CNc2c1nc1nc(-c3ccc(-c4ccccc4)cc3)cn1c2O | 0.02 (≈ 0.0461 µM) | 0.01 (≈ 0.0231 µM) | 0.001 (≈ 0.00231 µM) | 2.7 (≈ 6.23 µM) | > 60 | > 70 | > 85 | 25 (≈ 57.7 µM) | 20 (≈ 46.1 µM) | 10 (≈ 23.1 µM) | > 50 | > 200 | > 50 | > 50 | – | – | – | – | – | – |
| OCCOCN1CNc2c1nc1nc(-c3ccc(-c4ccccc4)cc3)cn1c2O | 1.3 (≈ 3.22 µM) | 2 (≈ 4.96 µM) | 0.7 (≈ 1.74 µM) | > 55 | – | > 70 | ≥ 70 | 100 (≈ 248 µM) | – | 65 (≈ 161 µM) | 40 (≈ 99.1 µM) | > 200 | – | – | – | – | > 100 | – | > 100 | > 100 |
| Cc1cn2c(O)c3c(nc2n1)N(COCCO)CN3 | 0.8 (≈ 3.02 µM) | 0.58 (≈ 2.19 µM) | 1 (≈ 3.77 µM) | 40 (≈ 151 µM) | 127 (≈ 479 µM) | > 190 | > 190 | > 50 | 70 (≈ 264 µM) | 4.6 (≈ 17.3 µM) | 9.4 (≈ 35.4 µM) | > 200 | > 50 | > 50 | – | – | – | – | – | – |
| Nc1nc2c(ncn2COCCO)c(=O)[nH]1 [ACYCLOVIR] | 0.02 (≈ 0.0888 µM) | 0.004 (≈ 0.0178 µM) | 0.07 (≈ 0.311 µM) | 5 (≈ 22.2 µM) | 70 (≈ 311 µM) | > 180 | 350 (≈ 1550 µM) | 13.7 (≈ 60.8 µM) | 4.7 (≈ 20.9 µM) | 0.18 (≈ 0.799 µM) | 0.38 (≈ 1.69 µM) | > 200 | 13.2 (≈ 58.6 µM) | – | – | – | – | – | – | – |
| O=c1[nH]c(=O)n([C@H]2C[C@H](O)[C@@H](CO)O2)cc1/C=C/Br [BRIVUDINE] | 0.003 (≈ 0.00901 µM) | 0.005 (≈ 0.015 µM) | 0.006 (≈ 0.018 µM) | 52 (≈ 156 µM) | 15 (≈ 45 µM) | 0.22 (≈ 0.66 µM) | > 350 | 17.5 (≈ 52.5 µM) | 20 (≈ 60 µM) | 0.005 (≈ 0.015 µM) | 0.003 (≈ 0.00901 µM) | 60 (≈ 180 µM) | > 20 | > 20 | – | – | – | – | – | – |
| Nc1nc2c(ncn2COC(CO)CO)c(=O)[nH]1 [GANCICLOVIR] | 0.003 (≈ 0.0118 µM) | 0.004 (≈ 0.0157 µM) | 0.004 (≈ 0.0157 µM) | 0.08 (≈ 0.313 µM) | 4.5 (≈ 17.6 µM) | > 80 | > 270 | 1.5 (≈ 5.88 µM) | 1.4 (≈ 5.49 µM) | 0.5 (≈ 1.96 µM) | 1.4 (≈ 5.49 µM) | > 200 | 1.5 (≈ 5.88 µM) | 0.9 (≈ 3.53 µM) | – | – | – | – | – | – |
| O=c1[nH]c(=O)n([C@H]2C[C@H](O)[C@@H](CO)O2)cc1I [IDOXURIDINE] | 20 (≈ 56.5 µM) | 7 (≈ 19.8 µM) | 4 (≈ 11.3 µM) | 20 (≈ 56.5 µM) | – | > 20 | ≥ 400 | – | – | – | – | – | – | – | – | – | – | – | – | – |
| NC(=O)c1ncn([C@@H]2O[C@H](CO)[C@@H](O)[C@H]2O)n1 [RIBAVIRIN] | 46 (≈ 188 µM) | 23 (≈ 94.2 µM) | 16 (≈ 65.5 µM) | 115 (≈ 471 µM) | 53 (≈ 217 µM) | 28 (≈ 115 µM) | 400 (≈ 1640 µM) | – | – | – | – | – | – | – | – | – | – | – | – | – |
